In ChEMBL document CHEMBL1250552, “Quantitative structure-activity relationship studies of threo-methylphenidate analogs” (Bioorg Med Chem, 2010):
pIC50: −log10 of the molar value.

biological target: Sodium-dependent dopamine transporter (Rattus norvegicus, UniProt P23977); assay: Displacement of [3H]WIN 35428 from Sprague-Dawley rat striatal tissue after 2 hrs by liquid scintillation counting; format: tissue-based, Striatum; conditions: read-out: IC50
Procedure, shortened: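 Male Sprague–Dawley rats anesthetized with CO₂ gas. Crude synaptosomal P₂ fraction made from striatum and homogenized in 25 mM sodium phosphate, pH 7.7, at 0 °C. Rapid filtration through glass microfiber filters, then scintillation counting.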

Chain of Sodium-dependent dopamine transporter (P23977 whole entry): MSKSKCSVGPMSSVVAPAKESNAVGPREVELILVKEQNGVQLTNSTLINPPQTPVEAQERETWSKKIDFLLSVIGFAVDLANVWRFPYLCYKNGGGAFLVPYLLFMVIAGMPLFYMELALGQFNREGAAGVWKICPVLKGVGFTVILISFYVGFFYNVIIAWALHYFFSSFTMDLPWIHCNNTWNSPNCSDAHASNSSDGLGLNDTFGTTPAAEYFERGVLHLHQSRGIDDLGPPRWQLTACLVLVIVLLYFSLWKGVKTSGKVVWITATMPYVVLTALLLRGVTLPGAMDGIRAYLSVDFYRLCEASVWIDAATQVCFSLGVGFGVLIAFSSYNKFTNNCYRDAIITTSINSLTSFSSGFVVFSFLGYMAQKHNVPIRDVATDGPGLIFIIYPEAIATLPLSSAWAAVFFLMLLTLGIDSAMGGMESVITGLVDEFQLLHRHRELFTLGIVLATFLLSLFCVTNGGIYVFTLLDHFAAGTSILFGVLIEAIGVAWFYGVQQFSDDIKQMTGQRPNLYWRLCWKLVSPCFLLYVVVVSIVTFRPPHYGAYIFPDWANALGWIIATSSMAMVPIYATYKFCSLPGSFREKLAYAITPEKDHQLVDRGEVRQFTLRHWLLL

Row | Structure (SMILES) | pIC50
1 | COC(=O)[C@H](c1ccc(Cl)cc1)[C@H]1CCCCN1 | 7.69
2 | COC(=O)[C@H](c1ccc(C)cc1)[C@H]1CCCCN1 | 7.48
3 | COC(=O)[C@H](c1ccc(Cl)c(Cl)c1)[C@H]1CCCCN1 | 8.28
4 | COC(=O)[C@H](c1ccc2ccccc2c1)[C@H]1CCCCN1 | 7.96
5 | COC(=O)[C@H](c1ccccc1Cl)[C@H]1CCCCN1 | 5.71
6 | COC(=O)[C@H](c1ccccc1Br)[C@@]1(C)CCCCN1 | 5.73
7 | COC(=O)[C@H](c1cccc(O)c1)[C@H]1CCCCN1 | 6.49
8 | COC(=O)[C@H](c1cccc(Cl)c1)[C@H]1CCCCN1 | 8.29
9 | COC(=O)[C@H](c1ccc(F)cc1)[C@H]1CCCCN1 | 7.46
10 | COC(=O)[C@H](c1ccccc1F)[C@H]1CCCCN1 | 5.85
11 | COC(=O)[C@H](c1cccc(F)c1)[C@H]1CCCCN1 | 7.39
12 | COC(=O)[C@H](c1cccc(N)c1)[C@H]1CCCCN1 | 6.58
13 | COC(=O)[C@H](c1ccc(N)cc1)[C@H]1CCCCN1 | 7.46
14 | COC(=O)[C@H](c1cccc(Cl)c1)[C@@]1(C)CCCCN1C | 6.80
15 | COC(=O)[C@H](c1ccc(I)cc1)[C@H]1CCCCN1 | 7.85
16 | COC(=O)[C@H](c1cccc(Br)c1)[C@H]1CCCCN1 | 8.38
17 | COC(=O)[C@H](c1ccc(OCO)c(CO)c1)[C@H]1CCCCN1C | 6.21
18 | COC(=O)[C@H](c1ccc([N+](=O)[O-])cc1)[C@H]1CCCCN1 | 6.31
19 | COC(=O)[C@H](c1ccc(OC)c(OC)c1)[C@H]1CCCCN1 | 6.09
20 | OC[C@H](c1ccccc1)[C@H]1CCCCN1Cc1ccccc1 | 7.63
21 | COC[C@H](c1ccccc1)[C@H]1CCCCN1Cc1ccccc1 | 7.75
22 | COC(=O)[C@H](c1ccccc1)[C@H]1CCCCN1Cc1ccccc1 | 7.28
23 | COC(=O)[C@H](c1ccc(C(F)(F)F)cc1)[C@H]1CCCCN1 | 6.21

Row | Structure (SMILES) | pIC50
24 | COC(=O)[C@H](c1ccc(Br)cc1)[C@H]1CCCCN1 | 8.16
25 | OC[C@H](c1ccccc1)[C@H]1CCCCN1 (racemic) | 6.35
26 | COC[C@H](c1ccccc1)[C@H]1CCCCN1 (racemic) | 7.01
27 | OC[C@H](c1ccc(Cl)c(Cl)c1)[C@H]1CCCCN1 (racemic) | 8.38
28 | CCN1CCCC[C@@H]1[C@H](CO)c1ccccc1 (racemic) | 5.63
29 | OC[C@H](c1cccc(F)c1)[C@H]1CCCCN1 (racemic) | 6.55
30 | COC[C@H](c1ccc(Cl)c(Cl)c1)[C@H]1CCCCN1 (racemic) | 8.77
31 | NC(=O)[C@H](c1ccc(Cl)c(Cl)c1)[C@H]1CCCCN1 (racemic) | 7.79
32 | CC(=O)OC[C@H](c1ccccc1)[C@H]1CCCCN1 (racemic) | 6.16
33 | NC(=O)[C@H](c1ccccc1)[C@H]1CCCCN1 (racemic) | 5.76
34 | CCc1ccc([C@@H](C(=O)OC)[C@H]2CCCCN2)cc1 (racemic) | 6.13
35 | COC(=O)[C@H](c1cc(Cl)cc(Cl)c1)[C@H]1CCCCN1 (racemic) | 7.18
36 | COC(=O)[C@H](c1cc(C)cc(C)c1)[C@H]1CCCCN1 (racemic) | 5.33
37 | COC(=O)[C@H](c1ccccc1)[C@H]1CCCCN1Cc1ccc([N+](=O)[O-])cc1 (racemic) | 6.95
38 | COC(=O)[C@H](c1ccccc1)[C@H]1CCCCN1Cc1ccc(Cl)cc1 (racemic) | 7.51
39 | C=CCN1CCCC[C@@H]1[C@H](C(=O)OC)c1ccccc1 (racemic) | 6.22
40 | COC(=O)[C@H](c1ccccc1)[C@H]1CCCCN1Cc1ccccc1Cl (racemic) | 6.61
41 | COC(=O)[C@H](c1ccccc1)[C@H]1CCCCN1CCCCCCc1ccccc1 (racemic) | 6.18
42 | COC(=O)[C@H](c1ccccc1)[C@H]1CCCCN1CCCCCc1ccccc1 (racemic) | 5.80
43 | COC(=O)[C@H](c1ccccc1)[C@H]1CCCCN1CCCCc1ccccc1 (racemic) | 6.69
44 | COC(=O)[C@H](c1ccccc1)[C@H]1CCCCN1CCc1ccccc1 (racemic) | 6.17
45 | COC(=O)[C@H](c1ccccc1)[C@H]1CCCCN1Cc1cccc(Cl)c1 (racemic) | 6.97
46 | COC(=O)[C@H](c1ccccc1)[C@H]1CCCCN1CCCc1ccccc1 (racemic) | 6.57

Row | Structure (SMILES) | pIC50
47 | OC[C@H](c1ccccc1)[C@H]1CCCCN1CCc1ccccc1 (racemic) | 5.84
48 | OC[C@H](c1ccccc1)[C@H]1CCCCN1CCCCc1ccccc1 (racemic) | 6.21
49 | C#CCN1CCCC[C@@H]1[C@H](C(=O)OC)c1ccccc1 (racemic) | 6.09
50 | OC[C@H](c1ccccc1)[C@H]1CCCCN1CCCc1ccccc1 (racemic) | 6.71
51 | COC(=O)[C@H](c1ccccc1)[C@H]1CCCCN1Cc1ccc(N=C=S)cc1 (racemic) | 6.37
52 | COC(=O)[C@H](c1cccc(Cl)c1)[C@H]1CCCCN1Cc1ccccc1 (racemic) | 7.39
53 | CN(C)C(=O)[C@H](c1ccccc1)[C@H]1CCCCN1Cc1ccccc1 (racemic) | 5.76
54 | NC(=O)[C@H](c1ccccc1)[C@H]1CCCCN1Cc1ccccc1 (racemic) | 6.42
55 | COC(=O)[C@H](c1ccc(Cl)c(Cl)c1)[C@H]1CCCCN1Cc1ccccc1 (racemic) | 7.12
56 | OC[C@H](c1ccc(Cl)c(Cl)c1)[C@H]1CCCCN1Cc1ccccc1 (racemic) | 8.56
57 | COC[C@H](c1ccc(Cl)c(Cl)c1)[C@H]1CCCCN1Cc1ccccc1 (racemic) | 8.38
58 | O=C(OCc1ccccc1)[C@H](c1ccccc1)[C@H]1CCCCN1 (racemic) | 5.99
59 | OC[C@H](c1ccccc1)[C@H]1CCCCN1Cc1cccc(Cl)c1 (racemic) | 7.59
60 | COC(=O)[C@H](c1ccccc1)[C@H]1CCCCN1Cc1ccoc1 (racemic) | 6.34
61 | COC(=O)[C@H](c1ccccc1)[C@H]1CCCCN1Cc1cccs1 (racemic) | 6.65
62 | COC(=O)[C@H](c1ccccc1)[C@H]1CCCCN1Cc1ccsc1 (racemic) | 6.84
63 | COC(=O)[C@H](c1ccccc1)[C@H]1CCCCN1Cc1ccco1 (racemic) | 6.27
64 | COC(=O)[C@H](c1ccccc1)[C@H]1CCCCN1Cc1ccncc1 (racemic) | 6.89
65 | COC(=O)[C@H](c1ccccc1)[C@H]1CCCCN1Cc1cccnc1 (racemic) | 6.76
66 | COC(=O)[C@H](c1ccccc1)[C@H]1CCCCN1Cc1ccccn1 (racemic) | 6.43
67 | COC(=O)[C@H](c1ccccc1)[C@H]1CCCCN1Cc1ccc(Cl)s1 (racemic) | 6.41
68 | COC(=O)[C@H](c1ccccc1)[C@H]1CCCCN1Cc1ccc(OC)cc1 (racemic) | 7.10

same assay, conditions: read-out: pIC50 (converted)

Row | Structure (SMILES) | IC50 [nM]
69 | COC(=O)[C@H](c1ccc(O)cc1)[C@H]1CCCCN1C | 1200
70 | COC(=O)[C@H](c1ccc(C)cc1)[C@H]1CCCCN1C | 141
71 | OC[C@H](c1ccc(Cl)c(Cl)c1)[C@H]1CCCCN1Cc1ccccc1 (racemic) | 2.69
